Results as given in the M2OR odorant receptor database.

What was measured:
Conditions in all cases: stereoisomer not certain
UniProt Q8VGL0 = target: T1, UniProt Q8VGL0
T1 sequence (whole entry): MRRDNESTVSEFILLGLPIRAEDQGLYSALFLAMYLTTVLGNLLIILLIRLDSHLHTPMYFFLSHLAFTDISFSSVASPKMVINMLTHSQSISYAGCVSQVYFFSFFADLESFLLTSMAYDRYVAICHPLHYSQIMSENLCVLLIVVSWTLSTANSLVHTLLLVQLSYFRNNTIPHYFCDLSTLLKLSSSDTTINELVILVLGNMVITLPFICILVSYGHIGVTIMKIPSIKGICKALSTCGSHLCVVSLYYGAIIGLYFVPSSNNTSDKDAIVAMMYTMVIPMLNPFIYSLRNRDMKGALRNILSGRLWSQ
Method in brief: (§1)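 Whether a receptor–molecule pair is responsive (active) rests on the original authors' judgment that its measured signal was statistically different from baseline. Pairs without that judgment are non-responsive (inactive). Sources used varied assay methods, commonly transient luciferase assays in mammalian cell lines.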

UniProt Q8VGU3 = target: T2, UniProt Q8VGU3
T2 sequence (whole entry): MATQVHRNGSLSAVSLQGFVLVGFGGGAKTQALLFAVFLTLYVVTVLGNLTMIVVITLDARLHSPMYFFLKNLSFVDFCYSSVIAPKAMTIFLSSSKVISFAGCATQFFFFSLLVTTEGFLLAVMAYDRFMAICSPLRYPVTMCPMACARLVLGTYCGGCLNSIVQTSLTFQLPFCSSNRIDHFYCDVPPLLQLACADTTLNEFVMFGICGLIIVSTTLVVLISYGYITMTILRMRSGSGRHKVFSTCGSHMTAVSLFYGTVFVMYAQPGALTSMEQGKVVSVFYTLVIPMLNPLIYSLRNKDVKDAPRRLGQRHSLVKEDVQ
Method in brief: as §1

UniProt Q8VGV7 = target: T3, UniProt Q8VGV7
T3 sequence (whole entry): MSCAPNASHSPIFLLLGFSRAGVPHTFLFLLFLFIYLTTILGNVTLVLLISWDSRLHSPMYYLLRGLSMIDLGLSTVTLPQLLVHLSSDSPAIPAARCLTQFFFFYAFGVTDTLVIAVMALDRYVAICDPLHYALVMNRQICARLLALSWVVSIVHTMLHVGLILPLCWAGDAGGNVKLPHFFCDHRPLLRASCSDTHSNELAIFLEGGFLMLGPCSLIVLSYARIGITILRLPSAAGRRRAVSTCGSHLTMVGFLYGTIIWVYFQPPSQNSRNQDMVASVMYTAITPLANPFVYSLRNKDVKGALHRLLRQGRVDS
Method in brief: as §1

UniProt Q8VGX3 = target: T4, UniProt Q8VGX3
T4 sequence (whole entry): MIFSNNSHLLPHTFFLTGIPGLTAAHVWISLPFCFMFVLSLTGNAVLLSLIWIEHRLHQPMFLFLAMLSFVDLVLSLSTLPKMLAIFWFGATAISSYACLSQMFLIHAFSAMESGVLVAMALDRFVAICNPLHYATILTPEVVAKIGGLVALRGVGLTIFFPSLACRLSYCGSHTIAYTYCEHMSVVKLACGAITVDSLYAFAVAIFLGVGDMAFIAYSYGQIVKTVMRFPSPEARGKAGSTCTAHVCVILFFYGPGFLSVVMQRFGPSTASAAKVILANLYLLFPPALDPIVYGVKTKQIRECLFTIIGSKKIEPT
Method in brief: as §1

UniProt Q8VGX5 = target: T5, UniProt Q8VGX5
T5 sequence (whole entry): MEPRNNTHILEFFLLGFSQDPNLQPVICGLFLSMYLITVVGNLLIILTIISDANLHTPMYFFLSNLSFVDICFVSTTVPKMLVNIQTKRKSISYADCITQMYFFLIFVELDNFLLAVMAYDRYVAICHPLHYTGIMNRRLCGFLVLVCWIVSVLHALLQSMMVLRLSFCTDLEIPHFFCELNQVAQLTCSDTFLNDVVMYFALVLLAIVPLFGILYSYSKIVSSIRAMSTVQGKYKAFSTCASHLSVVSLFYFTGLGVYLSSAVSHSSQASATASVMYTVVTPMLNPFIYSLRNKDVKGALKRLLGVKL
Method in brief: as §1

UniProt Q8VGZ2 = target: T6, UniProt Q8VGZ2
T6 sequence (whole entry): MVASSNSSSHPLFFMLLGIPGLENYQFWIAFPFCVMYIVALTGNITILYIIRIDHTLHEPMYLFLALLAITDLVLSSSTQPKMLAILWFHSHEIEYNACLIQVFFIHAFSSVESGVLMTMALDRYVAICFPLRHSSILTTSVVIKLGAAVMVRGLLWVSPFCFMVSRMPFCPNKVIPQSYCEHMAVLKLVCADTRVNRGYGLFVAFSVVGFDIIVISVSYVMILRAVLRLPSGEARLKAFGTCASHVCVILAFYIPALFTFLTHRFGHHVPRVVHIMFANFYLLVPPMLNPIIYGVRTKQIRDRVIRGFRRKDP
Method in brief: as §1

UniProt Q8VGZ7 = target: T7, UniProt Q8VGZ7
T7 sequence (whole entry): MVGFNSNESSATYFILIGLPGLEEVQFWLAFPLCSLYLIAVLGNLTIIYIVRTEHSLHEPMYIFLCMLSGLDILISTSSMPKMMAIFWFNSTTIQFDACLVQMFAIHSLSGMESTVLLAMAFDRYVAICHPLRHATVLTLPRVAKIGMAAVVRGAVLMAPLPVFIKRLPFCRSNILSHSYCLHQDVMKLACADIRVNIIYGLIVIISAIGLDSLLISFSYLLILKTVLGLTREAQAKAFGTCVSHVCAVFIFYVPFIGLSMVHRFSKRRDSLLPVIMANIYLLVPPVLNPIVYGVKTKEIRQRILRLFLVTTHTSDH
Method in brief: as §1

UniProt Q8VH16 = target: T8, UniProt Q8VH16
T8 sequence (whole entry): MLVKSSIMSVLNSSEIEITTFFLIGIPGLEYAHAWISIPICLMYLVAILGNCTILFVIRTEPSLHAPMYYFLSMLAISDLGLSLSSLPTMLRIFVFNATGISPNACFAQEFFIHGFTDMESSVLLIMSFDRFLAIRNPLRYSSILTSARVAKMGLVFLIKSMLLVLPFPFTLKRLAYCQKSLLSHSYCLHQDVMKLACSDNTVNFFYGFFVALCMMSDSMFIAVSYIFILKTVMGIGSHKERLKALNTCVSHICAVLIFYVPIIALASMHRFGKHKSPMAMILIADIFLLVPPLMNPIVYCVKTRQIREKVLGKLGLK
Method in brief: as §1

UniProt Q8VH20 = target: T9, UniProt Q8VH20
T9 sequence (whole entry): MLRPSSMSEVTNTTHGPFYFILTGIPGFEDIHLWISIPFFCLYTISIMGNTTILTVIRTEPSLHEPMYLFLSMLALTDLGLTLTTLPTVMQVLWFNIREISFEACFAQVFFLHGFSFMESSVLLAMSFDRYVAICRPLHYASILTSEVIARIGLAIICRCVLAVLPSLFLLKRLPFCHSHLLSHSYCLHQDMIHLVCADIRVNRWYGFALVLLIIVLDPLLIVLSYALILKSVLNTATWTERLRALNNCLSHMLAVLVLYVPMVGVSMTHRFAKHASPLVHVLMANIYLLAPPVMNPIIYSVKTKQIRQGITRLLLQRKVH
Method in brief: as §1

Measured: odorant receptor agonist call;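 further: active if original authors judged signal statistically different from baseline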

Cc1ccc(OC(=O)Cc2ccccc2)cc1
active: UniProt Q8VH20
inactive: all other assays above

COc1ccc(C=O)cc1
inactive: all assays above
